Measurements taken from paper PMC4325620 (Memórias do Instituto Oswaldo Cruz, 2014).
Read-outs that look alike come from different tables or passages of the source.

Legend:
[1] = tested on: promastigotes of Leishmania donovani; details: ref Camacho et al. 2000; cited from earlier work
[2] = tested on: axenic amastigotes of Leishmania donovani; details: ref Weniger et al. 2006, Kunert et al. 2008; cited from earlier work
[3] = tested on: NO production by L. amazonensis infected cells; test: Nitric oxide; assay type: cell-based, BALB/c mice; details: for NO production: vs untreated infected cells; for production of nitric oxide (NO): treated infected cells, concentration not given
Method in brief: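 Supernatants were taken from infected BALB/c peritoneal macrophages treated as in the amastigote assay. Nitrite was quantified against a sodium nitrite standard curve (1-10 µM in RPMI). Results are mean ± SD, compared with untreated infected cells by Student's t test.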

[4] = tested on: Murine macrophages (J774.A1); test: Cytotoxicity assay; assay type: cell-based; details: for IC50: Mus musculus, J774.A1, 48 h; for J774.A1 SI (selectivity index): SI = IC50 mammalian cell/IC50 amastigotes (µg/mL)
Method in brief: (§1)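 Cells exposed 48 h at 37 °C, 5% CO2, to four concentrations (0.25-250 µg/mL) in triplicate. Amphotericin B reference (0.025-25 µg/mL); DMSO vehicle control. SRB read-out: fixation in cold 20% TCA, 30 min at 4 °C; 0.1% SRB in 1% acetic acid, 30 min; dye solubilised in 10 mM Trizma; OD 540 nm. IC50 by non-linear regression. SI = mammalian-cell IC50 / amastigote IC50.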

[5] = tested on: fibroblast cells (NIH/3T3); test: Cytotoxicity assay; assay type: cell-based, murine; details: for IC50: Mus musculus, NIH3T3, 48 h; for NIH/3T3 SI (selectivity index): SI = IC50 mammalian cell/IC50 amastigotes (µg/mL)
Method in brief: as §1

[6] = tested on: intracellular amastigotes of Leishmania (Leishmania) amazonensis; assay type: cell-based, Leishmania (L.) amazonensis (IFLA/BR/1967/PH8); details: for reduction of infection index: 72 h; for IC50: Peritoneal macrophage
Method in brief: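 Resident peritoneal macrophages from 6-week-old female BALB/c mice, 1 x 10^5/well in RPMI-1640 with 10% FCS and gentamicin, 1 h at 37 °C, 5% CO2. Infected with promastigotes (1 x 10^6/well), 4 h at 35 °C. Extract 50-12.5 µg/mL (24, 48, 72 h) or isolated compounds (72 h) at 35 °C. Giemsa staining; 200 cells counted per replicate. Infection index = % infected macrophages × mean amastigotes per macrophage. IC50 by non-linear dose-response regression.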

[7] = read-out: Intracellular amastigotes IC50
[8] = read-out: Intracellular amastigotes IC50 (µM)

Which results are given for `O=c1cc(-c2ccc(O)c(-c3c(O)cc(O)c4c(=O)cc(-c5ccc(O)cc5)oc34)c2)oc2cc(O)cc(O)c12` [Amentoflavone, amentoflavone]?
activity on promastigotes [1]: poor activity; activity on axenic amastigotes [2]: not active; NO production ([3]; 0.75 µg/mL, 72 h, p < 0.01): significantly lower; NO production ([3]; 1.5 µg/mL, 72 h, p < 0.05): significantly lower; production of nitric oxide (NO) [3]: lower; IC50 ([4]; read-out: J774.A1 IC50): 3 µg/mL; IC50 ([4]; read-out: J774.A1 IC50 (µM)): 5.5 µM; J774.A1 SI (selectivity index) [4]: 30; IC50 ([5]; read-out: NIH/3T3 IC50): 2.2 µg/mL; IC50 ([5]; read-out: NIH/3T3 IC50 (µM)): 4 µM; NIH/3T3 SI (selectivity index) [5]: 22; reduction of infection index ([6]; all concentrations tested, compared to the control): greater than 90.6%; reduction of infection index ([6]; highest concentration (3 µg/mL)): ~100%; IC50 [6, 7]: 0.1 µg/mL; IC50 [6, 8]: 0.2 µM

What does the source list for `C[C@@H]1[C@H](O)[C@@H](C)/C=C/C=C/C=C/C=C/C=C/C=C/C=C/[C@H](O[C@@H]2O[C@H](C)[C@@H](O)[C@H](N)[C@@H]2O)C[C@@H]2O[C@](O)(C[C@@H](O)C[C@@H](O)[C@H](O)CC[C@@H](O)C[C@@H](O)CC(=O)O[C@H]1C)C[C@H](O)[C@H]2C(=O)O` [Amphotericin B, reference compound]?
IC50 ([4]; read-out: J774.A1 IC50): 4.3 µg/mL; IC50 ([4]; read-out: J774.A1 IC50 (µM)): 4.7 µM; J774.A1 SI (selectivity index) [4]: 143.3; IC50 ([5]; read-out: NIH/3T3 IC50): 2.2 µg/mL; IC50 ([5]; read-out: NIH/3T3 IC50 (µM)): 2.2 µM; NIH/3T3 SI (selectivity index) [5]: 73; IC50 [6, 7]: 0.03 µg/mL; IC50 [6, 8]: 0.035 µM

Which results are given for `O=c1cc(-c2ccc(O)c(-c3c(O)cc4oc(-c5ccc(O)cc5)cc(=O)c4c3O)c2)oc2cc(O)cc(O)c12` [Robustaflavone, robustaflavone]?
NO release ([3]; highest concentration tested, 72 h): increased; production of nitric oxide (NO) [3]: higher; IC50 ([4]; read-out: J774.A1 IC50): 3.1 µg/mL; IC50 ([4]; read-out: J774.A1 IC50 (µM)): 5.7 µM; J774.A1 SI (selectivity index) [4]: 1.1; IC50 ([5]; read-out: NIH/3T3 IC50): 25.5 µg/mL; IC50 ([5]; read-out: NIH/3T3 IC50 (µM)): 47.4 µM; NIH/3T3 SI (selectivity index) [5]: 9.1; reduction of infection index ([6]; 12.5 µg/mL): 90.8%; IC50 [6, 7]: 2.8 µg/mL; IC50 [6, 8]: 5.3 µM
